Results as given in article PMC3687671 (British Journal of Pharmacology, 2013).
“Also recorded” adds a separate entry of the source. Like-named read-outs stand apart in the source and are kept apart here.

Experiments:
human CBS = biological target: T1, human CBS (Homo sapiens, UniProt P35520); assay: H2S production by purified recombinant GST-CBS; assay type: biochemical
T1 sequence (P35520 1-551): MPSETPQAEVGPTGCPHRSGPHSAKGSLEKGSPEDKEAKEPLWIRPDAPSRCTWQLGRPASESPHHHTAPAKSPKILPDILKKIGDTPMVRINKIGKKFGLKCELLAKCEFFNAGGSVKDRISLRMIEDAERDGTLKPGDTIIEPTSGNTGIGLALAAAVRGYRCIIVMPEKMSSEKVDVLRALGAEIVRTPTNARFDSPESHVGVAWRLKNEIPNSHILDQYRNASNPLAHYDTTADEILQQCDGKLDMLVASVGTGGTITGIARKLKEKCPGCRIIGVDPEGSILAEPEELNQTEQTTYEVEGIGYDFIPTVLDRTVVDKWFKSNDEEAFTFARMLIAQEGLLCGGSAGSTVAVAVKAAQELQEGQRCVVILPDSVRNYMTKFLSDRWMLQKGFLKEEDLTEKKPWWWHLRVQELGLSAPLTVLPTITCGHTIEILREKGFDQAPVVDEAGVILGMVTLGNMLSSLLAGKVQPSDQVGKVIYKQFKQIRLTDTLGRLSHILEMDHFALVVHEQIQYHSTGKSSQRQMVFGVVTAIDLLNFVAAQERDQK
In short: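 Human CBS was expressed as an N-terminal GST fusion in E. coli BL21(DE3) Codon Plus (0.3 mM δ-ALA, 0.1 mM IPTG, overnight at 30°C) and purified by GSH affinity. Each 100 μL reaction held 5 μg enzyme, 0.01 mM PLP, 1 mM L-cys, 1 mM homocysteine and 50 mM sodium phosphate pH 8.2. Test compound went in 15 min before substrate, then 60 min at 37°C. Stopped with ZnAc/TCA; methylene blue A655 against H2S standard curve; n = 9.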

human CSE = human CSE (Homo sapiens, UniProt P32929); assay: H2S production by purified recombinant GST-CSE; assay type: biochemical; conditions: for IC50: 10 μM PLP, 1 mM L-cys, inhibitor added 15 min before L-cys, 60 min, 37°C
human CSE, sequence (P32929 whole entry, the tested form may be a part): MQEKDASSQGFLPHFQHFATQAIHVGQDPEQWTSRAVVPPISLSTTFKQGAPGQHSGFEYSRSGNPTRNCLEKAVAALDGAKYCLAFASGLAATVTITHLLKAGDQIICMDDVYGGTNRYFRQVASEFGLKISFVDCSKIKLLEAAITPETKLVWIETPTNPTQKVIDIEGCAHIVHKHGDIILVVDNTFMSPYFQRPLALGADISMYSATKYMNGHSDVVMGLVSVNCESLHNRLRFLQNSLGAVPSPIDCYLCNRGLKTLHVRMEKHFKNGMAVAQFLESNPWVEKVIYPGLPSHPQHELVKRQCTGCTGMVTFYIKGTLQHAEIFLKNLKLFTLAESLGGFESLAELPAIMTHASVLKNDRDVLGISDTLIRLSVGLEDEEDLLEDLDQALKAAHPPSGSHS
In short: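 Human CSE was made as a GST fusion in E. coli BL21(DE3) Codon Plus (0.1 mM IPTG, overnight at 18°C) and GSH-affinity purified. Each 100 μL reaction held 5 μg enzyme, 0.01 mM PLP, 1 mM L-cys and 50 mM sodium phosphate pH 8.2. Test compound was preincubated 15 min before L-cys, then 60 min at 37°C. ZnAc then TCA; methylene blue absorbance at 655 nm read against H2S calibration; n = 9.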

rat aortic rings = assay: Isolated rat aortic ring assay; conditions: cumulative concentration-response
In short: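 Thoracic aortic rings (2–3 mm) from Sprague–Dawley rats (~300 g) were held in oxygenated Krebs–Henseleit at 37°C under 1 g resting tension, with isometric force recorded. Test compound was added 20 min before 1 μM phenylephrine. At the contraction plateau, cumulative L-cys concentration–response curves were run. At least four rings, each from a different rat; mean ± SEM.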

## NCCO/C=C/[C@H](N)C(=O)O [AVG, aminoethoxyvinylglycine]
Human CBS; up to 1 mM
  Effect on CBS activity: Neither PAG nor AVG had any effect on CBS activity; also recorded: failed to reduce CBS activity
Human CSE; CSE, IC50, 5 μg CSE
  IC50: 1 ± 0.1 µM

## N[C@@H]1CON=C1O [D-Cycloserine, D-cycloserine]
Human CBS; 0.1 mM compound
  CBS H2S production (% of control): 94.2 ± 20.5 % of control
Human CBS; 1 mM compound
  CBS H2S production (% of control): 80.6 ± 21.0 % of control
Human CSE; 0.1 mM compound
  CSE H2S production (% of control): 83.3 ± 19.2 % of control
Human CSE; 1 mM
  Effect on CSE activity: showed a tendency to reduce CSE activity
Human CSE; 1 mM compound
  CSE H2S production (% of control): 73.3 ± 18.6 % of control

## N[C@H](CS)C(=O)O [D-cysteine]
Rat aortic rings
  Relaxation of phenylephrine-contracted aortic rings: but not D-cysteine, led to a concentration-dependent relaxation

## CCN(CC)/[N+]([O-])=N/O.CCNCC [DEA/NO, diethylamine NONOate]
Human CBS; NO donor, up to 250 μM
  Effect on CBS activity: did not affect CBS activity; also recorded: CBS was resistant
Human CSE; 5 μM
  Inhibition of CSE activity: did not inhibit CSE activity
Human CSE; 250 μM
  Maximal inhibition of CSE activity: 75%
Human CSE; NO donor, concentration-response
  Effect on CSE activity: concentration dependently attenuated CSE activity

## NO [HA, hydroxylamine]
Human CBS; 100 μM
  Inhibition of CBS: approximately 30%
Human CSE; 5 μM
  Inhibition of CSE activity: approximately 60%
Human CSE; 50 μM
  Inhibition of CSE activity: abolished CSE activity
Human CSE; IC50 CBS / IC50 CSE
  Selectivity towards CSE versus CBS: 60 fold
Human CSE; read-out: CSE, IC50, 5 μg CSE
  IC50: 4.83 ± 0.31 µM

## NNC(=O)c1ccncc1 [Isoniazid, isoniazid]
Human CBS; 0.1 mM compound
  CBS H2S production (% of control): 86.4 ± 9.4 % of control
Human CBS; 1 mM compound
  CBS H2S production (% of control): 88.4 ± 2.1 % of control
Human CSE; 0.1 mM compound
  CSE H2S production (% of control): 93.3 ± 23.0 % of control
Human CSE; 1 mM
  Effect on CSE activity: showed a tendency to reduce CSE activity

## N[C@@H](CS)C(=O)O [L-cys, L-cysteine]
Rat aortic rings
  Relaxation of phenylephrine-contracted aortic rings: led to a concentration-dependent relaxation

## C[Se]C[C@H](N)C(=O)O [Methylseleno-cysteine, methylselenocysteine]
Human CBS; 0.1 mM compound
  CBS H2S production (% of control): 95.5 ± 2.1 % of control
Human CBS; 1 mM compound
  CBS H2S production (% of control): 79.2 ± 5.1 % of control
Human CBS; 0.1 and 1 mM (Table 2)
  Effect on CBS activity: did not inhibit the activity of neither CBS nor CSE
Human CSE; 0.1 mM compound
  CSE H2S production (% of control): 85.5 ± 4.4 % of control
Human CSE; 1 mM compound
  CSE H2S production (% of control): 79.7 ± 4.3 % of control
Human CSE; 0.1 and 1 mM (Table 2)
  Effect on CSE activity: did not inhibit the activity of neither CBS nor CSE

## C#CCN(C)Cc1ccccc1 [Pargyline, pargyline]
Human CBS; 0.1 mM compound
  CBS H2S production (% of control): 74.0 ± 12.8 % of control
Human CBS; 1 mM compound
  CBS H2S production (% of control): 90.1 ± 14.3 % of control
Human CBS; 0.1 and 1 mM (Table 2)
  Effect on CBS activity: failed to significantly reduce CSE or CBS activity
Human CSE; 0.1 mM compound
  CSE H2S production (% of control): 96.7 ± 7.1 % of control
Human CSE; 1 mM compound
  CSE H2S production (% of control): 81.7 ± 12.5 % of control
Human CSE; 0.1 and 1 mM (Table 2)
  Effect on CSE activity: failed to significantly reduce CSE or CBS activity

## C#CCOc1ccc(N)cc1C(=O)NCCCC [Parsalmide]
Human CBS; 0.1 mM compound
  CBS H2S production (% of control): 88.4 ± 7.4 % of control
Human CBS; 1 mM compound
  CBS H2S production (% of control): 93.8 ± 9.9 % of control
Human CBS; 0.1 and 1 mM (Table 2)
  Effect on CBS activity: failed to significantly reduce CSE or CBS activity
Human CSE; 0.1 mM compound
  CSE H2S production (% of control): 86.7 ± 17.8 % of control
Human CSE; 1 mM compound
  CSE H2S production (% of control): 76.7 ± 11.3 % of control
Human CSE; 0.1 and 1 mM (Table 2)
  Effect on CSE activity: failed to significantly reduce CSE or CBS activity

## N[C@H](C(=O)O)C(F)(F)F [Trifluoroalanine, trifluoroalanine]
Human CBS
  Potency on CBS relative to HA: fourfold
Human CBS; IC50 CSE / IC50 CBS
  Selectivity for CBS (fold lower IC50 for CBS versus CSE): fourfold
Human CSE; read-out: CSE, IC50, 5 μg CSE
  IC50: 289 ± 7 µM
